Assay results from article PMC6049601 (International Journal of Nanomedicine, 2018).

What was measured:
[1] = Oral bioavailability / pharmacokinetic study in rats; type: in vivo, Sprague-Dawley (SD) rats; settings: Sprague-Dawley, rat, plasma, iv, 8 mg/kg
Method in brief: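 Sprague-Dawley rats (220 ± 20 g, n = 5) were fasted overnight with water allowed, then given test compound solution i.v. at 8 mg/kg. Tail-vein blood was drawn into heparinised tubes at 0.133–12 h. Plasma was extracted with acetonitrile, dried at 30°C, reconstituted in 50% acetonitrile and run on UPLC-QTOF/MS (0.1% formic acid water/acetonitrile gradient). Parameters came from noncompartmental analysis.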

[2] = In vitro release study by dialysis bag method; type: physicochemical; settings: solution formulation, water with 1% Tween 80, 37°C
Method in brief: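 Test compound was dissolved in water/ethanol/PEG400 (20/40/40, v/v/v). Samples equivalent to 10 mg were sealed in dialysis bags (MWCO ~14,000) and dialysed against 100 mL purified water containing 1% Tween 80 at 37°C. Medium aliquots were taken at set times and replaced with fresh medium, diluted with methanol and assayed by HPLC. Cumulative release percentage was plotted against time.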

Caco-2 cells = experiment: Cellular uptake in Caco-2 cells; type: cell-based; settings: Caco-2, 20 μg/mL, 1, 2 and 4 h
[3] = tested on: TNF-α in LPS-induced RAW 264.7 cells; experiment: In vitro anti-inflammatory effect: TNF-α; type: cell-based, Mouse; settings: 25 μg/mL, LPS 1 μg/mL, 24 h
Method in brief: (§1)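 RAW 264.7 mouse macrophages grown in RPMI-1640 with 10% FBS at 37°C, 5% CO2, seeded at 2 × 10^5 cells/well. Cells were exposed to LPS (1 μg/mL) with or without test formulation for 24 h; medium-only and LPS-only wells served as control and model. Supernatants were cleared at 10,000 rpm, 4°C. TNF-α, IL-6 and NO were measured by ELISA kits; mean ± SD, n = 3.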

[4] = tested on: IL-6 in LPS-induced RAW 264.7 cells; experiment: In vitro anti-inflammatory effect: IL-6; type: cell-based, Mouse; settings: 25 μg/mL, LPS 1 μg/mL, 24 h
Method in brief: as §1

[5] = tested on: NO in LPS-induced RAW 264.7 cells; experiment: In vitro anti-inflammatory effect: NO; type: cell-based, Mouse; settings: 25 μg/mL, LPS 1 μg/mL, 24 h
Method in brief: as §1

AUC(0-t) [1]: 902 ± 33.7 ng·h/mL
Cmax [1]: 974 ± 302 ng/mL
MRT inf [1]: 5.27 ± 0.931 h
Tmax [1]: 7.98 ± 3.24 min
In vitro release [2]: released completely in a very short time
Compound: Oc1ccc(/C=C/c2cc(O)cc(O)c2)cc1 [Free RES, Resveratrol]
Cellular uptake (intracellular RES concentration) (Caco-2 cells): rapid cellular uptake relative to RES-NPs
Effect on TNF-α compared to the LPS model [3]: substantially suppressed
Effect on IL-6 compared to the LPS model [4]: substantially suppressed
Effect on NO compared to the LPS model [5]: substantially suppressed
